Measurements published in ChEMBL document CHEMBL4354849, “[1,2,5]Oxadiazolo[3,4-b]pyrazine-5,6-diamine Derivatives as Mitochondrial Uncouplers for the Potential Treatment of Nonalcoholic Steatohepatitis” (J Med Chem, 2020).
Active and inactive are the calls of the source. The calls are words filed in the database; no cut-off is given here.

Key:
[1] = test system: Mus musculus; assay: Induction of energetic stress in Stelic C57BL/6 mouse model of streptozotocin-induced NASH assessed as effect on AMPK-dependent ACC activity at 25 mg/kg/day, po administered in high-fat diet for 21 days by Western blot analysis; type: organism-based; conditions: in vivo, 504 h
[2] = test system: Mus musculus; assay: Effect on core body temperature in C57BL/6J mouse at 25 to 100 mg/kg, po measured 1 to 24 hrs post dose by rectal probe thermometer based assay; type: ADME, organism-based; conditions: in vivo
Summary of the method: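 Male C57BL/6 mice, 11 weeks old, given single oral gavage doses of 25, 50 or 100 mg/kg, or vehicle (90% methylcellulose/2% Tween80/8% DMSO). Core temperature was read by rectal probe thermometer at 1, 2, 4 and 24 h after dosing. n=5–6 per group.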

[3] = Induction of mitochondrial uncoupling in rat L6 cells assessed as oxygen consumption rate measured over 90 mins by oxygen consumption rate by seahorse assay; type: mitochondria, Mitochondria
[4] = Drug level in C57BL/6J mouse brain at 50 mg/kg, po measured after 1 hr by LC-MS analysis; type: ADME, organism-based; conditions: read-out: Drug uptake
Summary of the method: (§1)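 Male C57BL/6 mice, 12 weeks old, chow-fed, given a single 50 mg/kg oral gavage bolus in 90% methylcellulose/2% Tween80/8% DMSO. Killed by cervical dislocation at 1 h. Tissues were rinsed, snap-frozen, powdered and homogenized, then extracted into 90% acetonitrile/10% methanol. Quantified by LC-MS/MS against standards spiked into vehicle-treated tissue, normalized to tissue weight. n=3.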

[5] = test system: Mus musculus; assay: Improvement in liver fibrosis in Stelic C57BL/6 mouse model of streptozotocin-induced NASH assessed as decrease in liver triglyceride content at 25 mg/kg/day, po administered in high-fat diet for 21 days; type: functional, organism-based
Summary of the method: (§2)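 STAM NASH model: male C57BL/6 mice got 200 µg streptozotocin subcutaneously at day 2 of life, then high-fat diet from 4 weeks. At 6 weeks they were randomized, 8 per group. Drug was mixed into the high-fat diet at 25 mg/kg/d for 21 days. Killed at 9 weeks by cardiac puncture under isoflurane. Food intake was measured per cage of 4 every 3–4 days.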

[6] = test system: Mus musculus; assay: Improvement in liver fibrosis in Stelic C57BL/6 mouse model of streptozotocin-induced NASH assessed as effect on liver Gfap mRNA expression at 25 mg/kg/day, po for 21 days
[7] = test system: Mus musculus; assay: Improvement in liver fibrosis in Stelic C57BL/6 mouse model of streptozotocin-induced NASH assessed as increase in plasma cholesterol at 25 mg/kg/day, po administered in high-fat diet for 21 days; type: functional, organism-based; summary of the method: as §2
[8] = test system: Mus musculus; assay: Improvement in liver fibrosis in Stelic C57BL/6 mouse model of streptozotocin-induced NASH assessed as effect on liver Tgfb1 mRNA expression at 25 mg/kg/day, po administered in high-fat diet for 21 days; type: functional, organism-based
[9] = test system: Mus musculus; assay: Improvement in liver fibrosis in Stelic C57BL/6 mouse model of streptozotocin-induced NASH assessed as effect on liver MMP2 mRNA expression at 25 mg/kg/day, po administered in high-fat diet for 21 days; type: functional, organism-based
[10] = test system: Mus musculus; assay: Induction of hyperglycemia in Stelic C57BL/6 mouse model of streptozotocin-induced NASH at 25 mg/kg/day, po administered in high-fat diet for 21 days; type: organism-based; conditions: in vivo, 504 h; summary of the method: as §2
[11] = test system: Mus musculus; assay: Improvement in liver fibrosis in Stelic C57BL/6 mouse model of streptozotocin-induced NASH assessed as liver fibrosis score at 25 mg/kg/day, po administered in high-fat diet for 21 days by Picrosirius ed staining based assay (reference value: 0.91 +/- 0.25); type: functional; summary of the method: as §2
[12] = test system: Mus musculus; assay: Induction of energetic stress in Stelic C57BL/6 mouse model of streptozotocin-induced NASH assessed as effect on AMPK activity at 25 mg/kg/day, po administered in high-fat diet for 21 days by Western blot analysis; type: organism-based; conditions: in vivo, 504 h
[13] = test system: Mus musculus; assay: Improvement in liver fibrosis in Stelic C57BL/6 mouse model of streptozotocin-induced NASH assessed as NAS score at 25 mg/kg/day, po administered in high-fat diet for 21 days (reference value: 4.6 +/- 0.7); type: functional; summary of the method: as §2
[14] = test system: Mus musculus; assay: Improvement in liver fibrosis in Stelic C57BL/6 mouse model of streptozotocin-induced NASH assessed as effect on liver Gfap mRNA expression at 25 mg/kg/day, po administered in high-fat diet for 21 days; type: functional, organism-based
[15] = test system: Mus musculus; assay: Effect on food intake in Stelic C57BL/6 mouse model of streptozotocin-induced NASH assessed as reduction in food intake at 25 mg/kg/day, po administered in high-fat diet for 21 days; type: ADME, organism-based; conditions: in vivo, 504 h; summary of the method: as §2
[16] = test system: Mus musculus; assay: Improvement in liver fibrosis in Stelic C57BL/6 mouse model of streptozotocin-induced NASH assessed as effect on liver Col1a1 mRNA expression at 25 mg/kg/day, po administered in high-fat diet for 21 days; type: functional, organism-based
[17] = test system: Mus musculus; assay: Improvement in liver fibrosis in Stelic C57BL/6 mouse model of streptozotocin-induced NASH assessed as effect on plasma AST level at 25 mg/kg/day, po administered in high-fat diet for 21 days; type: functional, organism-based; summary of the method: as §2
[18] = Drug level in C57BL/6J mouse quadricep muscle at 50 mg/kg, po measured after 1 hr by LC-MS analysis; type: ADME, organism-based, Quadriceps femoris; conditions: read-out: Drug uptake; summary of the method: as §1
[19] = Drug level in C57BL/6J mouse kidney at 50 mg/kg, po measured after 1 hr by LC-MS analysis; type: ADME, organism-based; conditions: read-out: Drug uptake; summary of the method: as §1
[20] = test system: Mus musculus; assay: Improvement in liver fibrosis in Stelic C57BL/6 mouse model of streptozotocin-induced NASH assessed as improvement in pathologist derived steatosis score at 25 mg/kg/day, po administered in high-fat diet for 21 days; type: functional, organism-based; summary of the method: as §2
[21] = test system: Mus musculus; assay: Improvement in liver fibrosis in Stelic C57BL/6 mouse model of streptozotocin-induced NASH assessed as effect on liver Cd146 mRNA expression at 25 mg/kg/day, po administered in high-fat diet for 21 days; type: functional, organism-based
[22] = test system: Mus musculus; assay: Effect on ballooning in Stelic C57BL/6 mouse model of streptozotocin-induced NASH at 25 mg/kg/day, po administered in high-fat diet for 21 days; type: ADME, organism-based; conditions: in vivo, 504 h; summary of the method: as §2
[23] = Drug level in C57BL/6J mouse heart at 50 mg/kg, po measured after 1 hr by LC-MS analysis; type: ADME, organism-based; conditions: read-out: Drug uptake; summary of the method: as §1
[24] = test system: Mus musculus; assay: Improvement in liver fibrosis in Stelic C57BL/6 mouse model of streptozotocin-induced NASH assessed as effect on liver Timp1 mRNA expression at 25 mg/kg/day, po administered in high-fat diet for 21 days; type: functional, organism-based
[25] = Drug level in C57BL/6J mouse liver at 50 mg/kg, po measured after 1 hr by LC-MS analysis; type: ADME, organism-based; conditions: read-out: Drug uptake; summary of the method: as §1
[26] = test system: Mus musculus; assay: Improvement in liver fibrosis in Stelic C57BL/6 mouse model of streptozotocin-induced NASH assessed as effect on liver Cd146 mRNA expression at 25 mg/kg/day, po for 21 days
[27] = test system: Mus musculus; assay: Improvement in liver fibrosis in Stelic C57BL/6 mouse model of streptozotocin-induced NASH assessed as effect on serum ALT level at 25 mg/kg/day, po administered in high-fat diet for 21 days; type: functional, organism-based; summary of the method: as §2
[28] = test system: Mus musculus; assay: Improvement in liver fibrosis in Stelic C57BL/6 mouse model of streptozotocin-induced NASH assessed as reduction in plasma triglyceride at 25 mg/kg/day, po administered in high-fat diet for 21 days; type: functional, organism-based; summary of the method: as §2
[29] = test system: Mus musculus; assay: Improvement in liver fibrosis in Stelic C57BL/6 mouse model of streptozotocin-induced NASH assessed as effect on liver alphaSMA mRNA expression at 25 mg/kg/day, po administered in high-fat diet for 21 days; type: functional, organism-based
[30] = Drug level in C57BL/6J mouse white adipose tissue at 50 mg/kg, po measured after 1 hr by LC-MS analysis; type: ADME, organism-based; conditions: read-out: Drug uptake; summary of the method: as §1
[31] = test system: Mus musculus; assay: Improvement in liver fibrosis in Stelic C57BL/6 mouse model of streptozotocin-induced NASH assessed as improvement in inflammation score at 25 mg/kg/day, po administered in high-fat diet for 21 days; type: functional, organism-based; summary of the method: as §2

## Fc1cccc(Nc2nc3nonc3nc2Nc2ccccc2F)c1
[1]
  Activity: Non-Toxic
[2]
  Activity: Non-Toxic
[3]
  EC50: 190 nM
[4]
  concentration at 1 h: 850 nM
[5]
  Activity: Active
[6]
  Activity: inactive
[7]
  Activity: inactive
[8]
  Activity: inactive
[9]
  Activity: inactive
[10]
  Activity: Non-Toxic
[11]
  Activity: 0.49
[12]
  Activity: Non-Toxic
[13]
  Activity: 3.9
[14]
  Activity: inactive
[15]
  Activity: Non-Toxic
[16]
  Activity: inactive
[17]
  Activity: inactive
[18]
  concentration at 1 h: 260 nM
[19]
  concentration at 1 h: 4830 nM
[20]
  Activity: inactive
[21]
  Activity: inactive
[22]
  Activity: Non-Toxic
[23]
  concentration at 1 h: 2090 nM
[24]
  Activity: inactive
[25]
  concentration at 1 h: 13400 nM
[26]
  Activity: inactive
[27]
  Activity: Active
[28]
  Activity: inactive
[29]
  Activity: inactive
[30]
  concentration at 1 h: 2850 nM
[31]
  Activity: Active
